{"source": "ChEMBL document CHEMBL1121630", "about": "“Prostaglandin analogues possessing antinidatory effects. 1. Modification of the omega chain” (1980)"}
{"species": "Rattus norvegicus", "assay": "Antinidatory effect was measured in rat relative to that of prostaglandin F2 alpha.", "format": "functional", "procedure,_shortened": "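Mated Wistar female rats (9 weeks, 180–200 g); sperm in vaginal smear marked day 0. Analogues in 10% EtOH–0.4% Tween 80 in saline (1 mg/mL stock, diluted with saline), given sc twice daily on days 3–5 at three to eight doses, 5–20 rats per dose. Killed day 11; no implantation site = effective. ED50 by Litchfield-Wilcoxon, expressed relative to PGF2α.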"}
{"smiles": "COC(=O)CCC/C=C\\C[C@@H]1[C@@H](/C=C/[C@@H](O)CC(=O)c2cccc(Cl)c2)[C@H](O)C[C@@H]1O", "Activity": 10}
{"smiles": "COC(=O)CCC/C=C\\C[C@@H]1[C@@H](/C=C/[C@@H](O)C2(Sc3ccccc3)CC2)[C@H](O)C[C@@H]1O", "Activity": "<2"}
{"smiles": "COC(=O)CCC/C=C\\C[C@@H]1[C@@H](/C=C/[C@@H](O)CC(=O)c2ccc(Cl)cc2)[C@H](O)C[C@@H]1O", "Activity": 8}
{"smiles": "COC(=O)CCC/C=C\\C[C@@H]1[C@@H](/C=C/[C@@H](O)C#COc2ccccc2)[C@H](O)C[C@@H]1O", "Activity": "<2"}
{"smiles": "COC(=O)CCC/C=C\\C[C@@H]1[C@@H](/C=C/[C@@H](O)C2C=Cc3ccccc32)[C@H](O)C[C@@H]1O", "note": "(stereo partly specified)", "Activity": "<5"}
{"smiles": "COC(=O)CCC/C=C\\C[C@@H]1[C@@H](/C=C/[C@@H](O)c2ccccc2OC)[C@H](O)C[C@@H]1O", "Activity": "<2"}
{"smiles": "COC(=O)CCC/C=C\\C[C@@H]1[C@@H](/C=C/[C@@H](O)C(Oc2ccccc2)C(=O)OC)[C@H](O)C[C@@H]1O", "note": "(stereo partly specified)", "Activity": "<4"}
{"smiles": "COC(=O)CCC/C=C\\C[C@@H]1[C@@H](/C=C/[C@@H](O)C[Si](C)(C)c2ccccc2)[C@H](O)C[C@@H]1O", "Activity": "<1"}
{"smiles": "COC(=O)CCC/C=C\\C[C@@H]1[C@@H](/C=C/[C@@H](O)c2cc3ccccc3s2)[C@H](O)C[C@@H]1O", "Activity": 40}
{"smiles": "COC(=O)CCC/C=C\\C[C@@H]1[C@@H](/C=C/[C@@H](O)C#Cc2ccccc2)[C@H](O)C[C@@H]1O", "Activity": 40}
{"smiles": "COC(=O)CCC/C=C\\C[C@@H]1[C@@H](/C=C/[C@@H](O)c2cc3ccccc3o2)[C@H](O)C[C@@H]1O", "Activity": 100}
{"smiles": "COC(=O)CCC/C=C\\C[C@@H]1[C@@H](/C=C/[C@@H](O)CSC2=CCCCC2)[C@H](O)C[C@@H]1O", "Activity": 10}
{"smiles": "COC(=O)CCC/C=C\\C[C@@H]1[C@@H](/C=C/[C@@H](O)CC(=O)Oc2ccccc2)[C@H](O)C[C@@H]1O", "Activity": "<1"}
{"smiles": "COC(=O)CCC/C=C\\C[C@@H]1[C@@H](/C=C/[C@@H](O)C#Cc2cccc(Cl)c2)[C@H](O)C[C@@H]1O", "Activity": 40}
{"smiles": "COC(=O)CCC/C=C\\C[C@@H]1[C@@H](/C=C/[C@@H](O)CC(=O)c2ccccc2)[C@H](O)C[C@@H]1O", "Activity": 40}
{"smiles": "COC(=O)CCC/C=C\\C[C@@H]1[C@@H](/C=C/[C@@H](O)C#Cc2ccc(Cl)cc2)[C@H](O)C[C@@H]1O", "Activity": 1}
